Assays:
Mcl-1 = settings: cited from earlier work
H1299 = settings: cited from earlier work
PC3ML cells = assay: Cell viability, ATP-LITE assay; assay type: cell-based; settings: Homo sapiens, PC3-ML, 72 h, read-out: PC3ML EC50
Method in brief: (§1)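 Human cancer cells are grown in F12 or RPMI1640 medium with 5 mM L-glutamine, 5% FBS and penicillin/streptomycin. Cells are seeded at densities chosen by doubling time. Fresh 5% serum medium is added, and test compound is applied 24 h after seeding at varied concentrations in 0.1% DMSO. After 72 h, ATP is read with ATP-LITE reagent and normalized to DMSO-treated controls.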

[1] = system: H460 human lung cancer cell line; assay: Cell viability, ATP-LITE assay; assay type: cell-based; settings: NCI-H460, 72 h, read-out: H460 EC50
Method in brief: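 H460 cells were grown in F12 or RPMI1640 with 5 mM L-glutamine, 5% FBS and penicillin/streptomycin, then plated at 2000 cells/well. After 24 h, fresh 5% medium was added, followed by test compound at final concentrations in 0.1% DMSO. Viability was read with ATP-LITE after 72 h of treatment, and data were normalized to DMSO-treated cells.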

[2] = system: RS11846 human lymphoma cell line; assay: Cell viability, ATP-LITE assay; assay type: cell-based; settings: 72 h, read-out: RS11846 EC50 (ATP-LITE assay)
Method in brief: as §1

[3] = system: RS11846 human lymphoma cell line; assay: Apoptosis, Annexin V-FITC and propidium iodide assay; assay type: cell-based; settings: read-out: RS11846 EC50 (Annexin V-FITC and propidium iodide assay)
[4] = Liver microsomal stability; assay type: in vitro ADME; settings: rat, microsomes, 4 µM, pH 7.4
Plasma stability = assay type: in vitro ADME; settings: rat, 100 µM
H1299 cells = assay: Cell viability, ATP-LITE assay; assay type: cell-based; settings: Homo sapiens, NCI-H1299, 72 h, read-out: H1299 EC50

In the case of `CN(C)CC[C@H](CSc1ccccc1)Nc1ccc(S(=O)(=O)NC(=O)c2ccc(N3CCN(Cc4ccccc4-c4ccc(Cl)cc4)CC3)cc2)cc1[N+](=O)[O-]` [ABT-737], the “effectiveness against Mcl-1” value (Mcl-1) is given as “not effective” and the “killing Mcl-1 overexpressing cell lines such as the H1299” value (H1299) is given as “not effective”.

With `Cc1cc2c(C(C)C)c(O)c(O)cc2c(O)c1-c1c(C)cc2c(C(C)C)c(O)c(O)cc2c1O` [Apogossypol] the EC50 (PC3ML cells) was 10.3 µM, the EC50 [1] was 5.8 µM and the EC50 [2] was 5 µM. The EC50 [3] was 8.6 µM, the “Microsomal Stability (T=1 hr)” value [4] was 60% and the “Plasma Stability (T=1 hr)” value (Plasma stability) was 53%.

Compound `Cc1cc2c(C(C)C)c(O)c(O)c(C=O)c2c(O)c1-c1c(C)cc2c(C(C)C)c(O)c(O)c(C=O)c2c1O` [Gossypol] has an EC50 (PC3ML cells) of 3.1 µM, an EC50 [1] of 3 µM and an EC50 (H1299 cells) of 6 µM. It also gave an EC50 [2] of 2.2 µM and an EC50 [3] of 4.23 µM.

From PMC2750823 (Molecular cancer therapeutics, 2009)
